Measurements reported in ChEMBL document CHEMBL5055627 (J Med Chem, 2021).
In brackets after ≈: the same amount, converted by molar mass. Activity calls are given as the source filed them. No cut-off for these calls is given here.

Legend:
[1] = biological target: T1, 20S immunoproteasome beta-2i subunit (Homo sapiens, UniProt P40306); assay: Inhibition of human 20S immunoproteasome beta-2i subunit at 100 uM using Z-VLR-AMC as substrate measured over 1.5 to 2 hrs by plate reader assay relative to control; conditions: probe Z-VLR-AMC, time 1.5-2 hrs
T1 sequence (P40306 whole entry): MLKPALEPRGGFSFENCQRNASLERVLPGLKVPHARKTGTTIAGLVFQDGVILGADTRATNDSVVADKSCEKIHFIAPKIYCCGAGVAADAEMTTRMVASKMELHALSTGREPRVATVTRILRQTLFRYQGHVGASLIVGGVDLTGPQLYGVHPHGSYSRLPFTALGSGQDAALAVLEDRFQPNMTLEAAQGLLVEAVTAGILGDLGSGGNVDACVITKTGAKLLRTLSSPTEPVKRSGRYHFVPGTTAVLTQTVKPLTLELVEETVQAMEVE
Procedure, shortened: (§1)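 Human c-20S β2c or i-20S β2i, activated with 6 nM PA28α, with 50 μM Z-VLR-AMC in 20 mM HEPES, 0.5 mM EDTA, pH 7.5. Compounds in 3-fold series from 100 μM.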

[2] = biological target: T2, Proteasome subunit beta type-8 (Homo sapiens, UniProt P28062); assay: Inhibition of human 20S immunoproteasome beta-5i subunit using Suc-LLVY-AMC as substrate measured over 1.5 to 2 hrs by plate reader assay
T2 sequence (P28062 whole entry): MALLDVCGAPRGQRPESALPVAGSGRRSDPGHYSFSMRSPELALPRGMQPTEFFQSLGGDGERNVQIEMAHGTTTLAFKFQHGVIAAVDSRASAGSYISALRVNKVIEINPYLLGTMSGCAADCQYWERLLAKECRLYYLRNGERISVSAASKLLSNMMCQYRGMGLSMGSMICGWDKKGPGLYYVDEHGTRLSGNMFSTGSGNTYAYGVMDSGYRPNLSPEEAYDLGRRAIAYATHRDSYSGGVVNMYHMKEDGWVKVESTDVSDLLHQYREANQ
Procedure, shortened: (§2)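 Human c-20S (from red blood cells; β5c 0.2 nM final) or i-20S (from PBMC; β5i 0.4 nM final), activated with 0.02% SDS. Buffer 20 mM HEPES, 0.5 mM EDTA, pH 7.5; 3-fold compound series from 100 μM.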

[3] = biological target: T3, Proteasome Macropain subunit MB1 (Homo sapiens, UniProt P28074); assay: Inhibition of human 20S constitutive proteasome beta-5c subunit using Suc-LLVY-AMC as substrate measured over 1.5 to 2 hrs by plate reader assay; procedure, shortened: as §2
T3 sequence (P28074 whole entry): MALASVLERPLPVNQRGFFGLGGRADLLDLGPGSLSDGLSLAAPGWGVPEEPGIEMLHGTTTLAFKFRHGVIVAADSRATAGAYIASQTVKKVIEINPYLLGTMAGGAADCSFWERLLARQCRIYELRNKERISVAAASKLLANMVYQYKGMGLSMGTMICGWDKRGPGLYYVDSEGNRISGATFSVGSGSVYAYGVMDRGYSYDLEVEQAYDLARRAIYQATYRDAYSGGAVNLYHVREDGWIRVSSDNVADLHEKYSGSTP

[4] = biological target: T4, 20S immunoproteasome beta-1i subunit (Homo sapiens, UniProt P28065); assay: Inhibition of human 20S immunoproteasome beta-1i subunit at 100 uM using Z-LLE-AMC as substrate measured over 1.5 to 2 hrs by plate reader assay relative to control; conditions: probe Z-LLE-AMC, time 1.5-2 hrs
T4 sequence (P28065 whole entry): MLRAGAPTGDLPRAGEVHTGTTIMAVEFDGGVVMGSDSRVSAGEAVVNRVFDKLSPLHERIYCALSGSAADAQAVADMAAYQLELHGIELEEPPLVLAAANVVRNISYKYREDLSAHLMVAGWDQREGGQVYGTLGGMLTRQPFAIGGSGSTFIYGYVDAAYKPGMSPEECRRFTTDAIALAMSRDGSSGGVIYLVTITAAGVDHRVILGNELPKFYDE
Procedure, shortened: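 Human c-20S β1c or i-20S β1i, activated with 0.02% SDS, with 50 μM Z-LLE-AMC in 20 mM HEPES, 0.5 mM EDTA, pH 7.5. AMC fluorescence (ex 360/em 460 nm) recorded over 1.5–2 h.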

[5] = biological target: T5, Proteasome subunit beta type-10 (Homo sapiens, UniProt P40306); assay: Inhibition of human 20S immunoproteasome beta-2i subunit using Z-VLR-AMC as substrate measured over 1.5 to 2 hrs by plate reader assay; procedure, shortened: as §1
T5 sequence (P40306 whole entry): T1 sequence (P40306 whole entry)

[6] = Stability in human plasma assessed as parent compound remaining incubated for 2 hrs by UPLC/MS analysis; assay type: ADME, cell-free; conditions: read-out: Stability
[7] = system: HepG2; assay: Cytotoxicity against human HepG2 cells assessed as cell viability at 30 uM incubated for 72 hrs relative to control; assay type: cell-based; conditions: hepg2, 72 h
Procedure, shortened: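 HepG2 cells exposed to 30 μM compound for 72 h, then viability assessed.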

[8] = Kinetic solubility of compound in PBS at pH 6.8 incubated for 24 hrs by UPLC/MS analysis; assay type: physicochemical; conditions: read-out: Kinetic_solubility
[9] = system: Mycobacterium tuberculosis; assay: Inhibition of intracellular 20S proteasome activity in Mycobacterium tuberculosis MHD1441 expressing Pup-GFP assessed as Pup-GFP accumulation measured after 4 days by fluorescence assay; assay type: cell-based; conditions: dose 0.1-33 µM, time 4.0 day
Procedure, shortened: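 Mtb H37Rv carrying pSCK1 (produces Pup-GFP), adjusted to OD 0.05 in 7H9. Compounds at 33, 11, 3.7, 1.2, 0.4 and 0.1 μM final, incubated 4 d at 37 °C. OD580 and fluorescence (ex 495/em 510 nm) read; RFU normalised to OD, then expressed as fold of DMSO control; ≥3 independent experiments.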

[10] = Stability of mouse liver microsomes assessed as intrinsic clearance at 1 uM measured upto 30 mins in presence of NADPH generating system by LC/MS-MS analysis; assay type: ADME, Microsome; conditions: 0.5 h
Procedure, shortened: (§3)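 Compound at 1 μM with human or mouse liver microsomes (0.2 mg protein/mL) in phosphate buffer pH 7.4, started with NADPH-generating system; 1% organic solvent. Incubated at 37 °C for 0, 15 and 30 min in duplicate, quenched with acetonitrile plus internal standard, analysed by LC/MS-MS. CLint = first-order k divided by protein concentration.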

[11] = Permeability of compound by PAMPA; assay type: ADME
[12] = Stability of human liver microsomes assessed as intrinsic clearance at 1 uM measured upto 30 mins in presence of NADPH generating system by LC/MS-MS analysis; assay type: ADME, Microsome; conditions: 0.5 h; procedure, shortened: as §3
[13] = system: Mycobacterium tuberculosis; assay: Inhibition of intracellular 20S proteasome activity in Mycobacterium tuberculosis assessed as accumulation of pupylated protein at 50 uM incubated for 48 hrs; assay type: cell-based
Procedure, shortened: (§4)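 Mtb CDC1551 dop::MycoMarT7 expressing Pup-GGE (no depupylation) treated 48 h with compound at 1, 3 or 10 μM, or carfilzomib at 50 μM. Pupylated proteins detected by anti-Pup immunoblot, with anti-PrcB as loading control.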

[14] = Inhibition of Mycobacterium tuberculosis 20S proteasome expressed in Escherichia coli BL21(DE3) using Suc-LLVY-AMC as substrate by plate reader assay
[15] = system: Mycobacterium tuberculosis; assay: Bactericidal activity against Mycobacterium tuberculosis under nitrosative stress condition; assay type: functional, organism-based
Procedure, shortened: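 Non-replicating Mtb Erdman held in Sauton's medium with 0.5 mM NaNO₂ at pH 5.5 to generate NO; killing measured as reported previously.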

[16] = system: Mycobacterium tuberculosis; assay: Inhibition of intracellular 20S proteasome activity in Mycobacterium tuberculosis assessed as accumulation of pupylated protein incubated for 48 hrs; assay type: cell-based; conditions: dose 1-10 µM; procedure, shortened: as §4
[17] = system: Mycobacterium tuberculosis; assay: Inhibition of Mycobacterium tuberculosis 20S proteasome expressed in Escherichia coli BL21(DE3) assessed as half life using Suc-LLVY-AMC as substrate by plate reader assay
[18] = system: Mycobacterium tuberculosis; assay: Inhibition of Mycobacterium tuberculosis 20S proteasome expressed in Escherichia coli BL21(DE3) at 10 to 30 nM using Suc-LLVY-AMC as substrate by plate reader assay; conditions: dose 10-30 nM, TDE = time-dependent effect

SMILES | inhibition at 100 µM [1] [%] | IC50 [2] [µM] | IC50 [3] [µM] | inhibition at 100 µM [4] [%] | also measured
O=C1CCCCCCCCOC[C@@H](C(=O)NCc2cccc3ccccc23)NC(=O)[C@H](CC(=O)N2CCCC2)N1 | < 50 | > 100 | > 100 | < 50 | 
O=C1CCc2cccc(c2)OCCCC[C@@H](C(=O)NCc2ccccc2F)NC(=O)[C@H](CC(=O)N2CCC[C@@H]2C2CC2)N1 | < 50 | 0.069 | 0.073 | < 50 | IC50 [5]: 44.5 µM
O=C1CCc2cccc(c2)OCCCC[C@@H](C(=O)NCc2ccccc2F)NC(=O)[C@H](CC(=O)N2CCC[C@@H]2c2ccccc2)N1 | < 50 | > 100 | > 100 | < 50 | remaining at 2 h [6]: 97%; Activity [7]: 102%; solubility kinetic at 24 h [8]: 33 µg/mL (≈ 52.5 µM); inhibition [9]: Dose-dependent effect; CLH [10]: > 768 µL/min/mg; permeability [11]: 20.6 ×10⁻⁶ cm/s; CLH [12]: > 768 µL/min/mg
O=C1N[C@@H](CC(=O)N2CCCC2)C(=O)N[C@H](C(=O)NCc2cccc3ccccc23)CCCCCCCCCC1Cc1ccccc1 (stereo partly drawn) | < 50 | > 100 |  | < 50 | 
O=C(N[C@H]1Cc2cccc(c2)Oc2ccc(cc2)C[C@@H](C(=O)NCc2ccccc2F)NC(=O)[C@H](CC(=O)N2CCC[C@@H]2c2ccccc2)NC1=O)c1ccccc1 | < 50 | > 100 | > 100 | < 50 | 
CC(=O)N[C@H]1Cc2cccc(c2)Oc2ccc(cc2)C[C@@H](C(=O)NCc2ccccc2F)NC(=O)[C@H](CC(=O)N2CCC[C@@H]2c2ccccc2)NC1=O | < 50 | > 100 | > 100 | < 50 | 
CCN(CC)C(=O)C[C@H](NC(=O)CCc1ccccc1)C(=O)N[C@@H](Cc1ccc(F)cc1)C(=O)NCc1cccc2ccccc12 |  | 54.7 | 70 |  | 
CC(C)C[C@H](NC(=O)[C@H](CCc1ccccc1)NC(=O)CN1CCOCC1)C(=O)N[C@@H](Cc1ccccc1)C(=O)N[C@@H](CC(C)C)C(=O)[C@@]1(C)CO1 |  |  |  |  | inhibition [13]: Active
O=C1CCc2cccc(c2)Oc2ccc(cc2)C[C@@H](C(=O)NCc2ccccc2F)NC(=O)[C@H](CC(=O)N2CCCC2)N1 | < 50 | 21.1 | > 100 | < 50 | 
O=C1CCCCCCCCOC[C@@H](C(=O)NCc2ccccc2F)NC(=O)[C@H](CC(=O)N2CCC[C@@H]2c2ccccc2)N1 | < 50 | > 100 | > 100 | < 50 | remaining at 2 h [6]: 86%; Activity [7]: 91%; inhibition [9]: Dose-dependent effect; CLH [10]: > 768 µL/min/mg; permeability [11]: 26 ×10⁻⁶ cm/s; CLH [12]: > 768 µL/min/mg
O=C1CCc2cccc(c2)OCCCC[C@@H](C(=O)NCc2ccccc2F)NC(=O)[C@H](CC(=O)N2CCC[C@H]2C2CC2)N1 | < 50 | 0.87 | 1.5 | < 50 | 
O=C1CCCCCCCCC[C@@H](C(=O)NCc2cccc3ccccc23)NC(=O)[C@H](CC(=O)N2CCCC2)N1 | < 50 | > 100 | > 100 | < 50 | 
O=C1CCc2cccc(c2)OCCCC[C@@H](C(=O)NCc2ccccc2F)NC(=O)[C@H](CCN2CCC[C@@H]2c2ccccc2)N1 |  | 47.3 | 86.2 |  | 
O=C1CCCCCCCCCC[C@@H](C(=O)NCc2cccc3ccccc23)NC(=O)[C@H](CC(=O)N2CCCC2)N1 | < 50 | > 100 | > 100 | < 50 | 
O=C1CCc2cccc(c2)Oc2ccc(cc2)C[C@@H](C(=O)NCc2ccccc2F)NC(=O)[C@H](CC(=O)N2CCC[C@@H]2c2ccccc2)N1 | < 50 | > 100 | > 100 | < 50 | remaining at 2 h [6]: 94%; Ki [14]: 0.0121 µM; Activity [15]: Dose-dependent effect; inhibition [16]: Dose-dependent effect; Activity [7]: 98%; solubility kinetic at 24 h [8]: 1.4 µg/mL (≈ 2.11 µM); T1/2 [17]: 16.5 min; inhibition [9]: Dose-dependent effect; CLH [10]: > 768 µL/min/mg; inhibition [18]: Tde; permeability [11]: 22.7 ×10⁻⁶ cm/s; CLH [12]: > 768 µL/min/mg
